Experimental data taken from ChEMBL document CHEMBL1122058, “Agents for the treatment of brain injury. 1. (Aryloxy)alkanoic acids” (J Med Chem, 1982).
Calls of active or inactive are those of the source. The rule behind the calls is not given here.

Experiments:
[1] = Distribution coefficient (D %) between octanol and buffer of pH 7.4; assay type: physicochemical; conditions: octanol/water
[2] = Dissociation constant (pKa) (determined in 30% EtOH); assay type: physicochemical
Felis catus [3] = species: Felis catus; test: In vitro inhibition of HCO3- stimulated swelling in cat cerebrocortical tissue slice; assay type: functional; conditions: read-out: I 50
Method in brief: (§1)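 Cat cerebral cortex slices (~150 mg, 0.5 mm) incubated aerobically 60 min at 37 °C in K+-rich (27 mM) Hepes-buffered saline-glucose with test compound as Na salt. HCO3- (NaHCO3 or TEAB) added from sidearm at 20 min to 10 mM final; HCO3- flasks gassed with 2.5% CO2/97.5% O2. Swelling by reweighing; Na+/K+ by flame photometry, Cl- by amperometric titration. Units: per g initial fresh weight; means ± SE, Student's t test.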

Felis catus [4] = species: Felis catus; test: Evaluated for Potassium ion content of Cerebrocortical slices in cat with addition of Sodium Bicarbonate (NaHCO3) at a compound concentration of 1 X 10E-7 M..; assay type: functional; method in brief: as §1
Felis catus [5] = species: Felis catus; test: Evaluated for Potassium ion content of Cerebrocortical slices in cat with addition of Triethylammonium Bicarbonate (TEAB) at a compound concentration of 1 X 10E-5 M.; assay type: functional; method in brief: as §1
Felis catus [6] = species: Felis catus; test: Evaluated for Sodium ion content of Cerebrocortical slices in cat with addition of Sodium Bicarbonate (NaHCO3) at a compound concentration of 1 X 10E-5 M..; assay type: functional; method in brief: as §1
Felis catus [7] = species: Felis catus; test: Evaluated for chloride ion content of Cerebrocortical slices in cat with addition of Triethylammonium Bicarbonate (TEAB) at a compound concentration of 1 X 10E-5 M.; assay type: functional; method in brief: as §1
Felis catus [8] = species: Felis catus; test: In vitro inhibition of tissue swelling of Cerebrocortical slices from cat with addition of Sodium Bicarbonate (NaHCO3) at a compound concentration of 1 X 10E-7 M; assay type: functional; method in brief: as §1
Pan troglodytes [9] = species: Pan troglodytes; test: Relative salidiuretic efficacy was scored in chimpanzee; marked; assay type: functional, organism-based; conditions: Urine
Canis familiaris [10] = species: Canis familiaris; test: Relative salidiuretic efficacy was scored in dog; moderate; assay type: functional, organism-based; conditions: Canis lupus familiaris; Urine
Rattus norvegicus [11] = species: Rattus norvegicus; test: Relative salidiuretic efficacy was scored in Rat; marked; assay type: functional, organism-based; conditions: Urine
[12] = Evaluated for Potassium ion content of Cerebrocortical slices in cat with addition of Sodium Bicarbonate (NaHCO3) at a compound concentration of 1 X 10E-5 M; assay type: functional, Felis catus; method in brief: as §1
[13] = Evaluated for Sodium ion content of Cerebrocortical slices in cat with addition of Triethylammonium Bicarbonate (TEAB) at a compound concentration of 1 X 10E-5 M.; assay type: functional, Felis catus; method in brief: as §1
[14] = Evaluated for chloride ion content of Cerebrocortical slices in cat with addition of Sodium Bicarbonate (NaHCO3) at a compound concentration of 1 X 10E-5 M..; assay type: functional, Felis catus; method in brief: as §1
[15] = In vitro inhibition of tissue swelling of Cerebrocortical slices from cat with addition of Triethylammonium Bicarbonate (TEAB) at a compound concentration of 1 X 10E-5 M.; assay type: functional, Felis catus; method in brief: as §1
Felis catus [16] = species: Felis catus; test: In vitro inhibition of tissue swelling of Cerebrocortical slices from cat with addition of Sodium Bicarbonate (NaHCO3) at a compound concentration of 1 X 10E-5 M..; assay type: functional; method in brief: as §1
Felis catus [17] = species: Felis catus; test: In vitro inhibition of HCO3- stimulated swelling in cat cerebrocortical tissue slice; No inhibition occurred; assay type: functional; conditions: read-out: I 50; method in brief: as §1
Felis catus [18] = species: Felis catus; test: Evaluated for chloride ion content of Cerebrocortical slices in cat with addition of Sodium Bicarbonate (NaHCO3) and at a compound concentration of 1 X 10E-5 M; assay type: functional; method in brief: as §1
Felis catus [19] = species: Felis catus; test: In vitro inhibition of tissue swelling of Cerebrocortical slices from cat with addition of Triethylammonium Bicarbonate (TEAB) and at a compound concentration of 1 X 10E-5 M.; assay type: functional; method in brief: as §1
Felis catus [20] = species: Felis catus; test: In vitro inhibition of tissue swelling of Cerebrocortical slices from cat with addition of Sodium Bicarbonate (NaHCO3) and at a compound concentration of 1 X 10E-5 M; assay type: functional; method in brief: as §1
Pan troglodytes [21] = species: Pan troglodytes; test: Relative salidiuretic efficacy was scored in chimpanzee; moderate; assay type: functional, organism-based; conditions: Urine
Canis familiaris [22] = species: Canis familiaris; test: Relative salidiuretic efficacy was scored in dog; weak; assay type: functional, organism-based; conditions: Canis lupus familiaris; Urine
Rattus norvegicus [23] = species: Rattus norvegicus; test: Relative salidiuretic efficacy was scored in Rat; moderate; assay type: functional, organism-based; conditions: Urine
[24] = Compound at a concentration of 1 X 10E-5 M along with addition of Sodium Bicarbonate (NaHCO3) was tested for percent bicarbonate stimulated swelling of Cerebrocortical slices in cat (in vitro); assay type: functional, Felis catus; method in brief: as §1
[25] = Evaluated for Potassium ion content of Cerebrocortical slices in cat with addition of Sodium Bicarbonate (NaHCO3) and at a compound concentration of 1 X 10E-5 M; assay type: functional, Felis catus; method in brief: as §1
[26] = Evaluated for Potassium ion content of Cerebrocortical slices in cat with addition of Triethylammonium Bicarbonate (TEAB) and at a compound concentration of 1 X 10E-5 M.; assay type: functional, Felis catus; method in brief: as §1
Felis catus [27] = test: Mortality of animals recorded as the number of animals dead out of the total animals (16) taken for the study at dose 5 mg/kg; assay type: functional
Method in brief: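 Adult conditioned cats (2.5–4 kg) under iv methohexital (13.25 mg/kg, plus 2.75 mg/kg if needed) received machine-induced acceleration/deceleration head injury. Forty min later they were paralysed with gallamine and ventilated with 6% O2/94% N2 for 60 min (arterial pO2 23 ± 1 torr). Drug was given iv 20 min post-injury, before hypoxemia. Mortality was scored as dead/total, chi-square tested.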

Pan troglodytes [28] = species: Pan troglodytes; test: Relative salidiuretic efficacy was scored in chimpanzee; Marginal; assay type: functional, organism-based; conditions: Urine
Canis familiaris [29] = species: Canis familiaris; test: Relative salidiuretic efficacy was scored in dog; Marginal; assay type: functional, organism-based; conditions: Canis lupus familiaris; Urine
Rattus norvegicus [30] = species: Rattus norvegicus; test: Relative salidiuretic efficacy was scored in Rat; Marginal; assay type: functional, organism-based; conditions: Urine

With `C[C@]1(C2CCCC2)Cc2cc(OCC(=O)O)c(Cl)c(Cl)c2C1=O` the Distribution [1] was 90%, the pKa [2] was 3.9 and the IC50 (Felis catus [3]) was 100 nM. It also gave an Activity (Felis catus [4]) of 98.4 µM/g, an Activity (Felis catus [5]) of 95.9 µM/g and an Activity (Felis catus [6]) of 101.8 µM/g. The Activity (Felis catus [7]) was 84.1 µM/g, the Tissue swelling (Felis catus [8]) was 232 µL/g and the Relative salidiuretic activity (Pan troglodytes [9]) was “marked”. The Relative salidiuretic activity (Canis familiaris [10]) was “marked”, the Relative salidiuretic activity (Rattus norvegicus [11]) was “marked” and the Activity [12] was 92.4 µM/g. For the same molecule, the Activity [13] was 100.9 µM/g, the Activity [14] was 89 µM/g and the Tissue swelling [15] was 156 µM/g. The Tissue swelling (Felis catus [16]) was 157 µL/g.

In the case of `C[C@@]1(C2CCCC2)Cc2cc(OCC(=O)O)c(Cl)c(Cl)c2C1=O`, the Distribution [1] is reported as 90%, the pKa [2] is reported as 3.9 and the IC50 (Felis catus [17]) is reported as over 10000 nM. The Activity (Felis catus [18]) was 104.6 µM/g, the Activity (Felis catus [19]) was 279 µM/g and the Tissue swelling (Felis catus [20]) was 266 µL/g. The Relative salidiuretic activity (Pan troglodytes [21]) was “marked”, the Relative salidiuretic activity (Canis familiaris [22]) was “marked” and the Relative salidiuretic activity (Rattus norvegicus [23]) was “marked”. It also gave an Activity [24] of 100, an Activity [25] of 96.4 µM/g and an Activity [26] of 93.6 µM/g.

In the case of `CC1(C2CCCC2)Cc2cc(OCCCC(=O)O)c(Cl)c(Cl)c2C1=O` (racemic), the Distribution [1] is reported as 99%, the pKa [2] is reported as 5.7 and the Mortality (Felis catus [27]) is reported as 4. For the same molecule, the IC50 (Felis catus [3]) was 20 nM, the Relative salidiuretic activity (Pan troglodytes [28]) was “inactive” and the Relative salidiuretic activity (Canis familiaris [29]) was “inactive”. For the same molecule, the Relative salidiuretic activity (Rattus norvegicus [30]) was “inactive”.
